Holding throughout (format): functional
The subject of assay [1] is Echinochloa crus-galli. The assay can be described thus: Herbicidal activity against Echinochloa crus-galli (barnyard grass) assessed as inhibition in green house at 375 g/ha pre-emergence treatment measured after 15 days. Particulars: 360 h. The method in brief: (§1)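 Greenhouse pot test. Two replicates per treatment. Control was the same amount of water, N,N-dimethylformamide and Tween 20. Fresh weights were taken 15 days after treatment, and percentage inhibition was calculated relative to controls.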

Assay [2] has as its system Echinochloa crus-galli. The assay can be described thus: Herbicidal activity against Echinochloa crus-galli (barnyard grass) assessed as inhibition of seedling growth at 100 ug/ml at 28 +/- 1 degC measured after 65 hr by cup test.
For assay [3], the system named is Brassica rapa subsp. oleifera. The assay can be described thus: Herbicidal activity against Brassica rapa subsp. oleifera assessed as inhibition of root growth at 100 ug/ml at 28 +/- 1 degC measured after 65 hr by root test. The method in brief:
(§2)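 Rape seeds were presoaked 4 h in distilled water. About 15 seeds were placed per 6-cm Petri plate on filter paper pre-wetted with 2 mL inhibitor solution. Plates germinated in the dark for 65 h at 28 ± 1 °C. Root length of 10 roots per plate was measured and averaged. Result expressed as percentage inhibition.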

The subject of assay [4] is Echinochloa crus-galli. The assay can be described thus: Herbicidal activity against Echinochloa crus-galli (barnyard grass) assessed as inhibition in green house at 1500 g/ha post-emergence treatment measured after 15 days. As to conditions: 360 h. In outline:
as §1

The subject of assay [5] is Echinochloa crus-galli. As to the kind of experiment: Herbicidal activity against Echinochloa crus-galli (barnyard grass) assessed as inhibition of seedling growth at 10 ug/ml at 28 +/- 1 degC measured after 65 hr by cup test.
Assay [6] relates to Brassica rapa subsp. oleifera. As to the kind of experiment: Herbicidal activity against Brassica rapa subsp. oleifera assessed as inhibition of root growth at 10 ug/ml at 28 +/- 1 degC measured after 65 hr by root test. In outline: as §2
Assay [7] deals with Brassica rapa subsp. oleifera. The assay can be described thus: Herbicidal activity against Brassica rapa subsp. oleifera assessed as inhibition in green house at 1500 g/ha pre-emergence treatment measured after 15 days. As to conditions: 360 h. The method in brief:
as §1

In assay [8] the test system is Digitaria sanguinalis. The assay can be described thus: Herbicidal activity against Digitaria sanguinalis (hairy crabgrass) assessed as inhibition in green house at 375 g/ha pre-emergence treatment measured after 15 days. As to conditions: 360 h. The method in brief: as §1
In assay [9] the test system is Digitaria sanguinalis. As to the kind of experiment: Herbicidal activity against Digitaria sanguinalis (hairy crabgrass) assessed as inhibition in green house at 750 g/ha pre-emergence treatment measured after 15 days. Particulars: 360 h. The method in brief: as §1
For assay [10], the system named is Amaranthus retroflexus. The assay can be described thus: Herbicidal activity against Amaranthus retroflexus assessed as inhibition in green house at 1500 g/ha pre-emergence treatment measured after 15 days. Particulars: 360 h. In outline:
as §1

Assay [11] has as its system Echinochloa crus-galli. As to the kind of experiment: Herbicidal activity against Echinochloa crus-galli (barnyard grass) assessed as inhibition in green house at 1500 g/ha pre-emergence treatment measured after 15 days. As to conditions: 360 h. In outline:
as §1

Assay [12] has as its system Brassica rapa subsp. oleifera. As to the kind of experiment: Herbicidal activity against Brassica rapa subsp. oleifera assessed as inhibition in green house at 1500 g/ha post-emergence treatment measured after 15 days. Particulars: 360 h. The method in brief:
as §1

Assay [13] has as its system Amaranthus retroflexus. As to the kind of experiment: Herbicidal activity against Amaranthus retroflexus assessed as inhibition in green house at 1500 g/ha post-emergence treatment measured after 15 days. As to conditions: 360 h. In outline: as §1
The test system of assay [14] is Echinochloa crus-galli. As to the kind of experiment: Herbicidal activity against Echinochloa crus-galli (barnyard grass) assessed as inhibition in green house at 750 g/ha pre-emergence treatment measured after 15 days. Particulars: 360 h. The method in brief:
as §1

SMILES strings stand for the structures.

The term inhibition denotes the share of the control response that was lost under treatment. As to `COc1ccc(/C(O)=C2\C(=O)CN(C(C)C)C2=O)cc1`, the inhibition at 375 g/ha with Echinochloa crus-galli [1] was 20%; in the assay on Digitaria sanguinalis [8], 38%. For the same molecule, the inhibition at 100 µg/mL with Echinochloa crus-galli [2] stood at 80%; in [3] it was 71%. The inhibition at 1500 g/ha with Echinochloa crus-galli [4] is 75%; in assay [7], 0%; with Amaranthus retroflexus [10], 11%; in the assay with Echinochloa crus-galli [11] it was 98%; in assay [12], 6%; with Amaranthus retroflexus [13], 0%. Moreover, the inhibition at 10 µg/mL in the assay with Echinochloa crus-galli [5] was 80%; in assay [6] it was 12%. In addition, the inhibition at 750 g/ha with Digitaria sanguinalis [9] amounted to 54%; in the assay on Echinochloa crus-galli [14] it was 92%.
For `Cc1ccc(/C(O)=C2\C(=O)CN(C(C)C)C2=O)cc1`, the inhibition at 100 µg/mL in the assay with Echinochloa crus-galli [2] is 78%; in assay [3], 86%. Moreover, the inhibition at 1500 g/ha with Echinochloa crus-galli [4] was found to be 67%; in assay [7], 24%; in the assay with Amaranthus retroflexus [10] it was 11%; in the assay with Echinochloa crus-galli [11], 77%; in [12] it was 20%; with Amaranthus retroflexus [13], 0%. The inhibition at 10 µg/mL in the assay on Echinochloa crus-galli [5] was found to be 77%; in [6], 8%. For the same molecule, the figures for the inhibition at 750 g/ha in the assay on Digitaria sanguinalis [9] and with Echinochloa crus-galli [14] were 0% and 22%, respectively.
Regarding `Cc1ccc(/C(O)=C2\C(=O)CN(C(C)(C)C)C2=O)cc1`, the inhibition at 100 µg/mL with Echinochloa crus-galli [2] was determined as 48%; in assay [3] it was 88%. Moreover, the inhibition at 10 µg/mL in the assay with Echinochloa crus-galli [5] amounted to 36%; in assay [6], 14%.
In the case of `COc1ccccc1/C(O)=C1\C(=O)CN(C(C)C)C1=O`, the inhibition at 100 µg/mL in the assay with Echinochloa crus-galli [2] was determined as 78%; in assay [3] it was 59%. For the same molecule, the inhibition at 1500 g/ha in the assay with Echinochloa crus-galli [4] stood at 87%; in [7], 0%; with Amaranthus retroflexus [10], 16%; with Echinochloa crus-galli [11], 93%; in [12] it was 21%; with Amaranthus retroflexus [13] it was 0%. Further, the inhibition at 10 µg/mL in the assay on Echinochloa crus-galli [5] stood at 77%; in [6], 3%.
As for `Cc1ccc(/C(O)=C2\C(=O)CN(C(C)C)C2=O)c(C)c1`, the inhibition at 100 µg/mL in the assay with Echinochloa crus-galli [2] is 76%; in assay [3], 54%. Also, the inhibition at 1500 g/ha in the assay on Echinochloa crus-galli [4] turned out to be 66%; in assay [7] it was 20%; in the assay with Amaranthus retroflexus [10] it was 13%; with Echinochloa crus-galli [11], 71%; in assay [12] it was 16%; with Amaranthus retroflexus [13], 0%. Besides, the results for the inhibition at 10 µg/mL (with Echinochloa crus-galli [5]; in assay [6]) were 74% and 10%, respectively.
`CC(C)N1CC(=O)/C(=C(/O)c2ccc(C(C)(C)C)cc2)C1=O`: the inhibition at 100 µg/mL in the assay on Echinochloa crus-galli [2] was determined as 44%; in assay [3], 85%. In addition, the inhibition at 10 µg/mL in the assay with Echinochloa crus-galli [5] stood at 28%; in assay [6], 0%.
As for `CCCCCc1ccc(/C(O)=C2\C(=O)CN(C(C)C)C2=O)cc1`, the inhibition at 100 µg/mL in the assay on Echinochloa crus-galli [2] was 12%; in assay [3], 29%. Besides, the inhibition at 10 µg/mL in the assay with Echinochloa crus-galli [5] came out at 5.7%; in assay [6] it was 14%.
With `CCCc1ccc(/C(O)=C2\C(=O)CN(C(C)C)C2=O)cc1`, the inhibition at 100 µg/mL in the assay with Echinochloa crus-galli [2] amounted to 57%; in [3], 86%. Further, the inhibition at 10 µg/mL came to 27% in the assay with Echinochloa crus-galli [5] and 60% in [6].
In the case of `CC(C)(C)c1ccc(/C(O)=C2\C(=O)CN(C(C)(C)C)C2=O)cc1`, the inhibition at 100 µg/mL with Echinochloa crus-galli [2] was 18%; in [3], 79%. For the same molecule, the inhibition at 10 µg/mL in the assay on Echinochloa crus-galli [5] turned out to be 4%; in assay [6], 64%.
As to `CC(C)c1ccc(/C(O)=C2\C(=O)CN(C(C)(C)C)C2=O)cc1`, the inhibition at 100 µg/mL was determined as 18% with Echinochloa crus-galli [2] and 83% in [3]. Moreover, the inhibition at 10 µg/mL was 10% in the assay with Echinochloa crus-galli [5] and 75% in assay [6].
The like results for `CCCCCc1ccc(/C(O)=C2\C(=O)CN(C3CC3)C2=O)cc1` were, in that order, 23%, 57%, 5% and 0%.
The like results for `COc1ccc(/C(O)=C2\C(=O)CN(C3CC3)C2=O)c(OC)c1` were, in that order, 79%, 77%, 78% and 16%.
As for `Cc1cc(C)cc(/C(O)=C2\C(=O)CN(C(C)C)C2=O)c1`, the inhibition at 100 µg/mL stood at 42% in the assay on Echinochloa crus-galli [2] and 81% in [3]. Also, the inhibition at 10 µg/mL with Echinochloa crus-galli [5] was 22%; in assay [6], 3%.
Turning to `Cc1cc(C)cc(/C(O)=C2\C(=O)CN(C(C)(C)C)C2=O)c1`, the inhibition at 100 µg/mL was 40% with Echinochloa crus-galli [2] and 82% in [3]. Besides, the inhibition at 10 µg/mL in the assay on Echinochloa crus-galli [5] turned out to be 1%; in [6], 41%.
As for `COc1ccc(/C(O)=C2\C(=O)CN(C(C)(C)C)C2=O)cc1OC`, the inhibition at 100 µg/mL in the assay with Echinochloa crus-galli [2] stood at 59%; in assay [3], 70%. Besides, the inhibition at 10 µg/mL was 0% with Echinochloa crus-galli [5] and 58% in [6].
The like results for `Cc1cc(C)cc(/C(O)=C2\C(=O)CN(C3CC3)C2=O)c1` were, in that order, 29%, 86%, 0% and 70%.
Take `COc1cc(/C(O)=C2\C(=O)CN(C3CC3)C2=O)cc(OC)c1OC`: the inhibition at 100 µg/mL with Echinochloa crus-galli [2] was determined as 26%; in assay [3], 60%. For the same molecule, the inhibition at 10 µg/mL in the assay on Echinochloa crus-galli [5] turned out to be 4%; in assay [6] it was 45%.
The corresponding values for `CCCc1ccc(/C(O)=C2\C(=O)CN(C3CC3)C2=O)cc1` are 41%, 75%, 8% and 0%.
The corresponding values for `COCCOCOc1cccc(/C(O)=C2\C(=O)CN(C3CC3)C2=O)c1` are 33%, 35%, 4% and 0%.
The corresponding values for `COCCOCOc1ccc(/C(O)=C2\C(=O)CN(C3CC3)C2=O)cc1` are 12%, 51%, 0% and 19%.
For `COc1ccc(/C(O)=C2\C(=O)CN(C(C)C)C2=O)cc1OC`, the inhibition at 100 µg/mL with Echinochloa crus-galli [2] came out at 76%; in [3], 34%. Moreover, the inhibition at 10 µg/mL in the assay on Echinochloa crus-galli [5] was 68%; in [6], 24%.
The like results for `CC(C)c1ccc(/C(O)=C2\C(=O)CN(C(C)C)C2=O)cc1` were, in that order, 39%, 74%, 0% and 0%.
The like results for `COc1cc(/C(O)=C2\C(=O)CN(C(C)C)C2=O)cc(OC)c1OC` were, in that order, 0%, 69%, 0% and 61%.
With `COc1cc(OC)c(/C(O)=C2\C(=O)CN(C(C)C)C2=O)cc1OC`, the inhibition at 100 µg/mL in the assay with Echinochloa crus-galli [2] was 64%; in assay [3] it was 62%. Further, the inhibition at 10 µg/mL in the assay with Echinochloa crus-galli [5] was 0%; in [6], 60%.
The like results for `COCCOCOc1ccccc1/C(O)=C1\C(=O)CN(C(C)C)C1=O` were, in that order, 52%, 28%, 17% and 7%.
The corresponding values for `COCCOCOc1cccc(/C(O)=C2\C(=O)CN(C(C)C)C2=O)c1` are 74%, 10%, 8% and 0%.
On to `COCCOCOc1ccc(/C(O)=C2\C(=O)CN(C(C)C)C2=O)cc1`, for which the inhibition at 100 µg/mL in the assay with Echinochloa crus-galli [2] amounted to 21%; in assay [3] it was 51%. Further, the inhibition at 10 µg/mL in the assay with Echinochloa crus-galli [5] is 0%; in [6], 19%.

The record behind these values is ChEMBL document CHEMBL3045615, “Synthesis and herbicidal evaluation of novel 3-[(alpha-hydroxy-substituted)benzylidene]pyrrolidine-2,4-diones” (J Agric Food Chem, 2005).
